According to ChEMBL document CHEMBL2040760, “Synthesis and biological evaluation of novel (-)-Cercosporamide derivatives as potent selective PPARγ modulators” (Eur J Med Chem, 2012):
Converted amounts (≈) assume the structure as drawn. The source made the active and inactive calls. The calls are words filed in the database; no cut-off is given here.

Legend:
[1] = biological target: T1, Peroxisome proliferator-activated receptor gamma (Homo sapiens) (UniProt P37231); assay: Modulation of full-length human pSG5-fused PPARgamma expressed in MG-63 cells co-expressing pGV-P2-PPRE after 24 hrs by luciferase reporter gene based transactivation assay relative to 5-(4-{[6-(4-hydroxy-3,5-dimethylphenoxy)-1-methyl-1H-benzimidazol- 2-yl]methoxy}benzyl)-1,3-thiazolidine-2,4-dione; assay type: cell-based
T1 sequence (whole entry): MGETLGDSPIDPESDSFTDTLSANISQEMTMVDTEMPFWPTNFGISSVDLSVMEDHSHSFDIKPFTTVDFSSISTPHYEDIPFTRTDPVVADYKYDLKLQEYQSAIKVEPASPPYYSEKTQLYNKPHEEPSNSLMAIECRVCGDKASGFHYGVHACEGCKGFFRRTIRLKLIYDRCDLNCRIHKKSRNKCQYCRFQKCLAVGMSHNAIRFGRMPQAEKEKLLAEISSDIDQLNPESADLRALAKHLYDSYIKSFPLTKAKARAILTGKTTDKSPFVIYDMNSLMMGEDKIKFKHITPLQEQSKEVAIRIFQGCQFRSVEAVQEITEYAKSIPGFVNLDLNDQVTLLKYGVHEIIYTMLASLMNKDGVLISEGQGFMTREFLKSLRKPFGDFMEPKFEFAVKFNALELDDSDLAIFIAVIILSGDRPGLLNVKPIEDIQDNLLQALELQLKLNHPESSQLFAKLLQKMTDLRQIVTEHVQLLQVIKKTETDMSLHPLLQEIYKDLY
Summary of the method: (§1)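 MG-63 cells transiently co-transfected (Lipofectamine, 4 h, serum- and antibiotic-free) with pSG5-hPPARγ and pGV-P2-PPRE luciferase reporter, replated at 40,000 cells/well. After 24 h and medium change, exposed to graded compound concentrations for 20 h. Luciferase luminescence read as the output.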

[2] = biological target: T2, Peroxisome proliferator-activated receptor gamma (Homo sapiens, UniProt P37231); assay: Modulation of full-length human pSG5-fused PPARgamma expressed in MG-63 cells co-expressing pGV-P2-PPRE after 24 hrs by luciferase reporter gene based transactivation assay; assay type: cell-based; summary of the method: as §1
T2 sequence (P37231 whole entry): T1 sequence (whole entry)

[3] = Solubility of the compound in JP2 at pH 6.8; assay type: physicochemical; settings: JP2, pH 6.8
Summary of the method: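 Solubility was measured in JP2 medium at pH 6.8.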

[4] = biological target: T2, Peroxisome proliferator-activated receptor gamma; assay: Modulation of human GAL4-fused PPARgamma LBD expressed in COS7 cells co-expressing pG5luc by luciferase reporter gene based transactivation assay; assay type: cell-based, COS-7
Summary of the method: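 COS7 cells in DMEM with 10% FBS were transfected with pM-hPPARγ, pM-PPARα or pM-PPARδ (GAL4-LBD) plus pG5luc using Lipofectamine 2000, then reseeded and held about 24 h. Serial dilutions were added, with 0.1% DMSO as control, for about 24 h more. Read-out was luciferase luminescence. Mean ± S.E.M., n = 3.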

Rattus norvegicus [5] = assay: Antidiabetic activity in po dosed Zucker diabetic fatty rat assessed as improvement in plasma lipids profiles administered qd for 12 days; assay type: functional, organism-based
Summary of the method: (§2)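 Female ZDF rats, 5 weeks old on arrival, acclimatised over 1 week on MR-DBT chow with 10% lard. Randomised on Day -1 by BW, PG, insulin and blood indices. Once-daily oral gavage in 0.5% methylcellulose at 0.01–100 mg/kg for 12 days, n = 5. BW recorded daily. Tail-vein plasma taken Day 12 for glucose, TG, FFA and insulin kits. Dunnett vs vehicle.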

Rattus norvegicus [6] = assay: Antidiabetic activity in Zucker diabetic fatty rat assessed as reduction of triglyceride level at 1 to 100 mg/kg, po qd for 12 days; assay type: functional, organism-based
Summary of the method: (§3)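 Female ZDF rats (5 weeks old on arrival, acclimatized >1 week on MR-DBT diet with 10% lard) randomized on Day -1 by BW, plasma glucose, insulin, Hct, Hb, RBC, MCV; n = 5/group. Oral gavage once daily in 0.5% methylcellulose, 0.01–100 mg/kg, Days 0–11. BW recorded daily; tail-vein plasma on Day 12 for glucose, TG, insulin, FFA; Dunnett's test vs vehicle.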

Rattus norvegicus [7] = assay: Antidiabetic activity in Zucker diabetic fatty rat assessed as reduction of free fatty acids level at >1 mg/kg, po qd for 12 days; assay type: functional, organism-based; summary of the method: as §2
Rattus norvegicus [8] = assay: Toxicity in po dosed Wistar-Imamichi rat assessed as increase heart weight administered qd for 14 days; assay type: organism-based; settings: in vivo, 336 h
Summary of the method: (§4)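 Female Wistar–Imamichi rats (7 weeks old, acclimatized >1 week on FR2 chow), randomized by BW; n = 5/group. Oral gavage once daily in 0.5% methylcellulose, 100 mg/kg or 30–300 mg/kg, Days 0–13. BW recorded daily. On Day 14, heart weighed after Evans blue dosing and aortic blood draw under ether. Dunnett's or unpaired two-tailed t-test vs vehicle.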

Rattus norvegicus [9] = assay: Toxicity in Wistar-Imamichi rat assessed as increase in body weight at 300 mg/kg, po qd for 14 days; assay type: organism-based; design: dose 300 mg/kg, route oral; settings: in vivo, 336 h; summary of the method: as §4
Rattus norvegicus [10] = assay: Toxicity in Zucker diabetic fatty rat assessed as increase in body weight at 0.1 mg/kg, po qd for 12 days; assay type: organism-based; design: dose 0.1 mg/kg, route oral; settings: in vivo, 288 h; summary of the method: as §3
Rattus norvegicus [11] = assay: Antidiabetic activity in Zucker diabetic fatty rat assessed as reduction of non-fasting plasma glucose level at >1 mg/kg, po qd for 12 days; assay type: functional; summary of the method: as §2

Compound | Emax [1] [%] | EC50 [2] [µM] | further results
COc1cc(O)c2c(c1C(=O)NCc1c(C)ccc3cc(F)ccc13)OC1=CC(O)=C(C(C)=O)C(=O)[C@]12C | 28 | 0.027 | 
COc1cc(O)c2c(c1C(=O)NCc1c(C)ccc3ccccc13)OC1=CC(O)=C(C(C)=O)C(=O)[C@]12C | 47 | 0.028 | 
COc1cc(O)c2c(c1C(=O)NCc1c(C)ccc3cc(Cl)ccc13)OC1=CC(O)=C(C(C)=O)C(=O)[C@]12C | 26 | 0.056 | 
CCCc1ccc2ccccc2c1CNC(=O)c1c(OC)cc(O)c2c1OC1=CC(O)=C(C(C)=O)C(=O)[C@]12C | 37 | 0.043 | 
CCc1ccc2ccccc2c1CNC(=O)c1c(OC)cc(O)c2c1OC1=CC(O)=C(C(C)=O)C(=O)[C@]12C | 39 | 0.0037 | 
CCc1cc(F)c2ccccc2c1CNC(=O)c1c(OC)cc(O)c2c1OC1=CC(O)=C(C(C)=O)C(=O)[C@]12C |  | 0.00094 | solubility [3]: 0.023 mg/mL (≈ 43.3 µM); EC50 [4]: 0.012 µM
CN(CCOc1ccc(CC2SC(=O)NC2=O)cc1)c1ccccn1 (centres undefined) [ROSIGLITAZONE] |  |  | Activity (Rattus norvegicus [5]): Dose-dependent effect; Activity (Rattus norvegicus [6]): Active; Activity (Rattus norvegicus [7]): Active; Activity (Rattus norvegicus [8]): Dose-dependent effect; Activity (Rattus norvegicus [9]): Non-toxic; Activity (Rattus norvegicus [10]): Toxic; Activity (Rattus norvegicus [11]): <200 mg/dL
COc1cc(O)c2c(c1C(=O)NCc1c(C)cc(F)c3ccccc13)OC1=CC(O)=C(C(C)=O)C(=O)[C@]12C | 50 | 0.0048 | 
CCCCc1ccc2ccccc2c1CNC(=O)c1c(OC)cc(O)c2c1OC1=CC(O)=C(C(C)=O)C(=O)[C@]12C | 22 | 0.059 | 
